According to ChEMBL document CHEMBL4145690, “Rational Design and Structure Validation of a Novel Peptide Inhibitor of the Adenomatous-Polyposis-Coli (APC)-Rho-Guanine-Nucleotide-Exchange-Factor-4 (Asef) Interaction” (J Med Chem, 2018):
Each block holds one molecule with its values, some of them ahead of it. Activity calls are given as the source filed them. No cut-off for these calls is given here. *1 amine or outer side, *2 acyl side, *3 side chain or, on linkers, in order; H or OH if unused. Where a SMILES comes first, the peptide text is derived from it. [ ]: non-standard residue; d: D form. The star is where a group is joined. X4 = O=C(C1(N[*:1])C[C@@H]2CC[C@H]1C2)[*:2]; Leu(4,5-dehydro) = C=C(C)C[C@H](N)C(=O)O; Ala(2-furyl) = N[C@@H](Cc1ccco1)C(=O)O; 2Nal = N[C@@H](Cc1ccc2ccccc2c1)C(=O)O; X3 = O=C(c1cc2c(s1)CN([*:1])CC2)[*:2]; 3Thi = N[C@@H](Cc1ccsc1)C(=O)O; Aic = NC1(C(=O)O)Cc2ccccc2C1; Chg = N[C@H](C(=O)O)C1CCCCC1; Phg = N[C@H](C(=O)O)c1ccccc1; hLeu = CC(C)CC[C@H](N)C(=O)O; Pra = C#CC[C@H](N)C(=O)O; Cbz = O=C(OCc1ccccc1)*

How the values were obtained:
[1] = target: T1, Adenomatous polyposis coli protein (Homo sapiens, UniProt P25054); assay: Reversible binding affinity to His-tagged APC (unknown origin) by surface plasmon resonance assay
Outline: (§1)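 His-APC amine-coupled to a CM5 chip (EDC/NHS; protein in 50 mM Hepes, 300 mM NaCl, 1 mM EDTA, pH 7.5); BSA reference cell. Peptides injected in 0.05 M Hepes pH 7.5 at 30 µL/min; dissociation 6 min; regeneration with glycine-HCl pH 2.0. Kinetic constants fitted to a 1:1 Langmuir model.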

APC/Asef (Homo sapiens) [2] = target: T2, APC/Asef (Homo sapiens) (UniProt P25054+Q9NR80); assay: Inhibition of Flag-APC (303 to 876 residues) (unknown origin) /HA-Asef (170 to 632 residues) (unknown origin) interaction expressed in HEK293T cell lysates at 10 uM incubated for 2 hrs by coimmunoprecipitation assay
Outline: (§2)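 HEK293T cells co-transfected with Flag-APC (303–876) and HA-Asef (170–632); lysed in RIPA after 24 h and lysate cleared. Supernatant incubated with compound (2 or 10 µM) or DMSO for 2 h at 4 °C, then anti-FLAG M2 gel overnight at 4 °C. Beads washed and proteins analysed by western blot (anti-HA, anti-Flag), single experiment.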

[3] = target: T1, Adenomatous polyposis coli protein; assay: Binding affinity to APC (unknown origin) assessed as induction of blue shifts in fluorescence for APC-compound complexes at 35 uM incubate fro 30 mins by tryptophan fluorescence measurements assay
Outline: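 APC protein (5 µM) alone or with peptide at 35 µM in 50 mM Hepes pH 7.5, 300 mM NaCl, 1 mM EDTA, 50 µL. Incubated 30 min at room temperature with gentle shaking. Tryptophan excited at 280 nm; emission scanned 300–500 nm. Run in triplicate.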

[4] = target: T1, Adenomatous polyposis coli protein; assay: Binding affinity to His-tagged APC (unknown origin) assessed as dissociation constant by surface plasmon resonance assay; outline: as §1
[5] = target: T1, Adenomatous polyposis coli protein; assay: Binding affinity to His-tagged APC (unknown origin) assessed as association constant by surface plasmon resonance assay; outline: as §1
[6] = target: T1, Adenomatous polyposis coli protein; assay: Binding affinity to APC protein (303 to 739 residues) (unknown origin) incubated for 60 mins followed by probe addition and measured after 60 mins by competitive fluorescence polarization assay
Outline: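 Peptide in DMSO preincubated with protein 60 min at room temperature with shaking; probe added, then 60 min more. Controls: blank, tracer only, complex only. IC50 from dose-response curves, mean of three independent experiments.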

[7] = target: T1, Adenomatous polyposis coli protein; assay: Binding affinity to His-tagged APC (unknown origin) assessed as residence time by surface plasmon resonance assay; outline: as §1
[8] = target: T1, Adenomatous polyposis coli protein; assay: Binding affinity to APC (unknown origin) at 30 degC by ITC method
Outline: (§3)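 ITC in 50 mM HEPES pH 7.5, 300 mM NaCl, 1 mM EDTA at 30 °C. Titrations were repeated three times. Kd, ΔG, ΔH and −TΔS are averages of the three independent experiments. L/P ratio gives sites per APC.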

[9] = target: T1, Adenomatous polyposis coli protein; assay: Binding affinity to APC (unknown origin) assessed as association constant at 30 degC by ITC method; outline: as §3
[10] = target: T1, Adenomatous polyposis coli protein; assay: Binding affinity to His-tagged APC (unknown origin) by surface plasmon resonance assay; outline: as §1
[11] = target: T1, Adenomatous polyposis coli protein; assay: Binding affinity to APC (unknown origin) at 37 degC by ITC method
Outline: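 ITC at 37 °C in 50 mM HEPES pH 7.5, 300 mM NaCl, 1 mM EDTA. Titrations were repeated three times.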

APC/Asef (Homo sapiens) [12] = target: T2, APC/Asef (Homo sapiens); assay: Inhibition of Flag-APC (303 to 876 residues) (unknown origin) /HA-Asef (170 to 632 residues) (unknown origin) interaction expressed in HEK293T cell lysates incubated for 2 hrs by coimmunoprecipitation assay; outline: as §2
[13] = target: T1, Adenomatous polyposis coli protein; assay: Binding affinity to APC (unknown origin) assessed as intramolecular hydrogen bond formation by 1H nuclear magnetic resonance based hydrogen-deuterium-exchange assay

T1 sequence (P25054 whole entry): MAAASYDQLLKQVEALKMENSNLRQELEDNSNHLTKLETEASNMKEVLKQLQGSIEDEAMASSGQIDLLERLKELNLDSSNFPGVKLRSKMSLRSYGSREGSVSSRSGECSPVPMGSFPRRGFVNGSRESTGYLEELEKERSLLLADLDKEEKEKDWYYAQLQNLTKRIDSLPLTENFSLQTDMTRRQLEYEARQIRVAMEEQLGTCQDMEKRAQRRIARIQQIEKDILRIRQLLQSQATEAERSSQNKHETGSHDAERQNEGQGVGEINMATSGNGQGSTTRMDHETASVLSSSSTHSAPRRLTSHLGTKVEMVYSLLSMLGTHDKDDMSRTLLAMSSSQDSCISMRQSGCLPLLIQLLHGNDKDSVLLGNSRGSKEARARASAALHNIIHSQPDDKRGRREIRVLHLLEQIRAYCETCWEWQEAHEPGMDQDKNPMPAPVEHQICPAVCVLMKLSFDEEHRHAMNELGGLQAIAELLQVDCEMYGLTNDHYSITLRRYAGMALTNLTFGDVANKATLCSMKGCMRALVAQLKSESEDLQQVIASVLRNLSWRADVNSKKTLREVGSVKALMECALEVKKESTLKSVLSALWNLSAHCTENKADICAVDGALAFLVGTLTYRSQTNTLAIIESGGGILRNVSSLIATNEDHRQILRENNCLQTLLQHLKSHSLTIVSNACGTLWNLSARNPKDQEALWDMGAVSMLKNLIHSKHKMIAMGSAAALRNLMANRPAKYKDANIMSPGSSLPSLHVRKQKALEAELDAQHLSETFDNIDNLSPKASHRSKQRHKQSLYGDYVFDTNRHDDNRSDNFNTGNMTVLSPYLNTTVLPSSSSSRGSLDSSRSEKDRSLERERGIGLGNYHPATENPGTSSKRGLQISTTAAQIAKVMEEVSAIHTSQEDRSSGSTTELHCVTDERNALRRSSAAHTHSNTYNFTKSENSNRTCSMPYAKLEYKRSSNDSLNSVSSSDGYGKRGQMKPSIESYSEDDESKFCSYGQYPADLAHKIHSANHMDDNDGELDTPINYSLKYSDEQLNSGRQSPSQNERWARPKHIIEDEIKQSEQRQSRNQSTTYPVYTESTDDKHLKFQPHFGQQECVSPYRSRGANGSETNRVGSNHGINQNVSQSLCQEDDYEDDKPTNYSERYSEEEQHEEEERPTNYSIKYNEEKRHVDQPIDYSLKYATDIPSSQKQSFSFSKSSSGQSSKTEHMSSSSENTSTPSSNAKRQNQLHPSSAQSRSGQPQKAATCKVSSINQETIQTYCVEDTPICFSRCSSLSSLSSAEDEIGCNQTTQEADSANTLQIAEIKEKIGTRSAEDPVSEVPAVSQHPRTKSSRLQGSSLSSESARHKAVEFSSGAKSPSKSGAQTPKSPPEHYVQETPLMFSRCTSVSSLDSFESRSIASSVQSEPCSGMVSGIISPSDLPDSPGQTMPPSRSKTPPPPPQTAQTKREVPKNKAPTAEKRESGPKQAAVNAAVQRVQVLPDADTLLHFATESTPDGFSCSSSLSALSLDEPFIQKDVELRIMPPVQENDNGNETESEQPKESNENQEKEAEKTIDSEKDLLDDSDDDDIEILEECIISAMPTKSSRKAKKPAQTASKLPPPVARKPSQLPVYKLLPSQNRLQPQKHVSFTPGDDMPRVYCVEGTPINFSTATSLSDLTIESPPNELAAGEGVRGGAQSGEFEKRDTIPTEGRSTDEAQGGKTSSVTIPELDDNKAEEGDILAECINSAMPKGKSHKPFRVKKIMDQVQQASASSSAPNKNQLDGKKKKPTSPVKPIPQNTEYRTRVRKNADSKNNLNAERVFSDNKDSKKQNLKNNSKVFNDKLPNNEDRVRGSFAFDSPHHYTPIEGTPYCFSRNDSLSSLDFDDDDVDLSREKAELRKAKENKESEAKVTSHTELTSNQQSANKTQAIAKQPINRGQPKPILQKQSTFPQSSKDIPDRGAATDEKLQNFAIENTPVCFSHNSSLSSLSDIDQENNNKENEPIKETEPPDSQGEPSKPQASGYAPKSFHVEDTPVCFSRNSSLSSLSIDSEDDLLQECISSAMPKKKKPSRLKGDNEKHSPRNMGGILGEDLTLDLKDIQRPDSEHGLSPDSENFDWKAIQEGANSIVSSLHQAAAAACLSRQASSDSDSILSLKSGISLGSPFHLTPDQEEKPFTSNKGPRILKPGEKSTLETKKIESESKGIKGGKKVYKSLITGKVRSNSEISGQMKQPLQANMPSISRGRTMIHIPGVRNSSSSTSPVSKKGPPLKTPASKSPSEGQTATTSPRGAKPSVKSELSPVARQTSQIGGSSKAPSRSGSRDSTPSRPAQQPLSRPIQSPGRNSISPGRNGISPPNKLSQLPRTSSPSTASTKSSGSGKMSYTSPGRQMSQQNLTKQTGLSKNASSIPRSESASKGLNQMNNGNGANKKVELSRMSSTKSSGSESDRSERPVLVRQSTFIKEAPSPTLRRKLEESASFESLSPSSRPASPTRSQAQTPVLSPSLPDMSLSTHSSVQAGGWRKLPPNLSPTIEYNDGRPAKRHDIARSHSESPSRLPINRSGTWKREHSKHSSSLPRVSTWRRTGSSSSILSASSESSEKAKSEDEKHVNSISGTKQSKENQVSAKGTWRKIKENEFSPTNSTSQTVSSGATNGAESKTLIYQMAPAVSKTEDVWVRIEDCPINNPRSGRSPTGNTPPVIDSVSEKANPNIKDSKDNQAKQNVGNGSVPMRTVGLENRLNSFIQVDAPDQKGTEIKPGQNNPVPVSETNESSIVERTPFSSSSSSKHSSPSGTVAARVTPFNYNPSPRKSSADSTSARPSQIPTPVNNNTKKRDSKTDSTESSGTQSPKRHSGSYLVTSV

Activity [1]: Dose-dependent effect | inhibition (APC/Asef (Homo sapiens) [2]): Active | Activity [3]: Active | K [4]: 8.2 ×10⁻² /s | K [5]: 1.92 ×10⁵ /M/s | IC50 [6]: 1.09 µM | TIME [7]: 0.00333 h | Kd [8]: 0.21 µM | K [9]: 4.71 ×10⁶ /M | Kd [10]: 0.43 µM | Kd [11]: 1.8 µM
SMILES: CC(C)C[C@H](NC(=O)[C@H](C)NC(=O)[C@H](CCC(=O)O)NC(=O)CNC(=O)[C@H](C)NC(=O)OCc1ccccc1)C(=O)N[C@@H](Cc1ccc(O)cc1)C(=O)N[C@@H](CCC(=O)O)C(N)=O (Cbz-AGEALYE-NH2)

IC50 [6]: 6.95 µM
SMILES: C[C@H](NC(=O)OCc1ccccc1)C(=O)NCC(=O)N[C@@H](CCC(=O)O)C(=O)N[C@@H](CO)C(=O)N[C@@H](Cc1ccco1)C(=O)N[C@@H](Cc1ccc(O)cc1)C(=O)N[C@@H](CCC(=O)O)C(N)=O (Cbz-AGES[Ala(2-furyl)]YE-NH2)

IC50 [6]: 30.8 µM
SMILES: C#CC[C@H](NC(=O)[C@H](CO)NC(=O)[C@H](CCC(=O)O)NC(=O)CNC(=O)[C@H](C)NC(=O)OCc1ccccc1)C(=O)N[C@@H](Cc1ccc(O)cc1)C(=O)N[C@@H](CCC(=O)O)C(N)=O (Cbz-AGES[Pra]YE-NH2)

IC50 [6]: 128 µM
SMILES: C[C@H](NC(=O)OCc1ccccc1)C(=O)NCC(=O)N[C@@H](CCC(=O)O)C(=O)N[C@@H](CO)C(=O)NC1(C(=O)N[C@@H](Cc2ccc(O)cc2)C(=O)N[C@@H](CCC(=O)O)C(N)=O)C[C@@H]2CC[C@H]1C2 (some centres undefined) (Cbz-AGES[X4]YE-NH2)

IC50 [6]: 3.96 µM
SMILES: C[C@H](NC(=O)OCc1ccccc1)C(=O)NCC(=O)N[C@@H](CCC(=O)O)C(=O)N[C@@H](CO)C(=O)N[C@@H](Cc1ccc2ccccc2c1)C(=O)N[C@@H](Cc1ccc(O)cc1)C(=O)N[C@@H](CCC(=O)O)C(N)=O (Cbz-AGES[2Nal]YE-NH2)

IC50 [6]: 6.35 µM
SMILES: CC(C)C[C@H](NC(=O)[C@H](CC(=O)O)NC(=O)[C@H](CCC(=O)O)NC(=O)CNC(=O)[C@H](C)NC(=O)OCc1ccccc1)C(=O)N[C@@H](Cc1ccc(O)cc1)C(=O)N[C@@H](CCC(=O)O)C(N)=O (Cbz-AGEDLYE-NH2)

IC50 [6]: 4.29 µM
SMILES: C[C@H](NC(=O)OCc1ccccc1)C(=O)NCC(=O)N[C@@H](CCC(=O)O)C(=O)N[C@@H](CO)C(=O)N[C@H](C(=O)N[C@@H](Cc1ccc(O)cc1)C(=O)N[C@@H](CCC(=O)O)C(N)=O)c1ccccc1 (Cbz-AGES[Phg]YE-NH2)

IC50 [6]: 25.6 µM
SMILES: C[C@H](NC(=O)OCc1ccccc1)C(=O)NCC(=O)N[C@@H](CCC(=O)O)C(=O)N[C@@H](CO)C(=O)NC1(C(=O)N[C@@H](Cc2ccc(O)cc2)C(=O)N[C@@H](CCC(=O)O)C(N)=O)Cc2ccccc2C1 (Cbz-AGES[Aic]YE-NH2)

IC50 [6]: 3.64 µM
SMILES: C=C(C)C[C@H](NC(=O)[C@H](CO)NC(=O)[C@H](CCC(=O)O)NC(=O)CNC(=O)[C@H](C)NC(=O)OCc1ccccc1)C(=O)N[C@@H](Cc1ccc(O)cc1)C(=O)N[C@@H](CCC(=O)O)C(N)=O (Cbz-AGES[Leu(4,5-dehydro)]YE-NH2)

IC50 [6]: 2.01 µM
SMILES: CC(C)C[C@H](NC(=O)[C@@H](NC(=O)[C@H](CCC(=O)O)NC(=O)CNC(=O)[C@H](C)NC(=O)OCc1ccccc1)[C@H](C)O)C(=O)N[C@@H](Cc1ccc(O)cc1)C(=O)N[C@@H](CCC(=O)O)C(N)=O

IC50 [6]: 0.84 µM
SMILES: CC(C)CC[C@H](NC(=O)[C@H](CO)NC(=O)[C@H](CCC(=O)O)NC(=O)CNC(=O)[C@H](C)NC(=O)OCc1ccccc1)C(=O)N[C@@H](Cc1ccc(O)cc1)C(=O)N[C@@H](CCC(=O)O)C(N)=O (Cbz-AGES[hLeu]YE-NH2)

IC50 [6]: 10.5 µM
SMILES: C[C@H](NC(=O)OCc1ccccc1)C(=O)NCC(=O)N[C@@H](CCC(=O)O)C(=O)N[C@@H](CO)C(=O)N[C@@H](Cc1c[nH]c2ccccc12)C(=O)N[C@@H](Cc1ccc(O)cc1)C(=O)N[C@@H](CCC(=O)O)C(N)=O (Cbz-AGESWYE-NH2)

IC50 [6]: 109 µM
SMILES: C[C@H](NC(=O)OCc1ccccc1)C(=O)NCC(=O)N[C@@H](CCC(=O)O)C(=O)N[C@@H](CO)C(=O)NCC(=O)N[C@@H](Cc1ccc(O)cc1)C(=O)N[C@@H](CCC(=O)O)C(N)=O (Cbz-AGESGYE-NH2)

inhibition [1]: Dose-dependent effect | Activity [3]: Active | K [4]: 6.7 ×10⁻² /s | inhibition (APC/Asef (Homo sapiens) [12]): Dose-dependent effect | K [5]: 3.05 ×10⁵ /M/s | Activity [13]: Active | IC50 [6]: 0.25 µM | TIME [7]: 0.00417 h | Kd [8]: 0.012 µM | K [9]: 8.21 ×10⁷ /M | Kd [10]: 0.22 µM | Kd [11]: 0.21 µM
SMILES: CC(C)C[C@H](NC(=O)[C@H](CO)NC(=O)[C@H](CCC(=O)O)NC(=O)CNC(=O)[C@H](C)NC(=O)OCc1ccccc1)C(=O)N[C@@H](Cc1ccc(O)cc1)C(=O)N[C@@H](CCC(=O)O)C(N)=O (Cbz-AGESLYE-NH2)

IC50 [6]: 6.86 µM
SMILES: C[C@H](NC(=O)OCc1ccccc1)C(=O)NCC(=O)N[C@@H](CCC(=O)O)C(=O)N[C@@H](CO)C(=O)N[C@@H](Cc1ccsc1)C(=O)N[C@@H](Cc1ccc(O)cc1)C(=O)N[C@@H](CCC(=O)O)C(N)=O (Cbz-AGES[3Thi]YE-NH2)

Kd [6]: Not Active
SMILES: C[C@H](NC(=O)OCc1ccccc1)C(=O)NCC(=O)N[C@@H](CCC(=O)O)C(=O)N1CCc2cc(C(=O)N[C@@H](Cc3ccc(O)cc3)C(=O)N[C@@H](CCC(=O)O)C(N)=O)sc2C1 (Cbz-AGE[X3]YE-NH2)

IC50 [6]: 2.95 µM
SMILES: C[C@H](NC(=O)OCc1ccccc1)C(=O)NCC(=O)N[C@@H](CCC(=O)O)C(=O)N[C@@H](CO)C(=O)N[C@H](C(=O)N[C@@H](Cc1ccc(O)cc1)C(=O)N[C@@H](CCC(=O)O)C(N)=O)C1CCCCC1 (Cbz-AGES[Chg]YE-NH2)

IC50 [6]: 5.46 µM
SMILES: CC(C)C[C@H](NC(=O)[C@H](Cc1ccc(O)cc1)NC(=O)[C@H](CCC(=O)O)NC(=O)CNC(=O)[C@H](C)NC(=O)OCc1ccccc1)C(=O)N[C@@H](Cc1ccc(O)cc1)C(=O)N[C@@H](CCC(=O)O)C(N)=O (Cbz-AGEYLYE-NH2)
